Measurements from ChEMBL document CHEMBL1131259, “Synthesis and evaluation of diphenyl phosphonate esters as inhibitors of the trypsin-like granzymes A and K and mast cell tryptase” (J Med Chem, 1998).
The source made the active and inactive calls. The rule behind the calls is not given here.

Key:
[1] = molecular target: T1, Granzyme A (Homo sapiens) (UniProt P12544); test: Inhibition of human granzyme A
T1 sequence (whole entry): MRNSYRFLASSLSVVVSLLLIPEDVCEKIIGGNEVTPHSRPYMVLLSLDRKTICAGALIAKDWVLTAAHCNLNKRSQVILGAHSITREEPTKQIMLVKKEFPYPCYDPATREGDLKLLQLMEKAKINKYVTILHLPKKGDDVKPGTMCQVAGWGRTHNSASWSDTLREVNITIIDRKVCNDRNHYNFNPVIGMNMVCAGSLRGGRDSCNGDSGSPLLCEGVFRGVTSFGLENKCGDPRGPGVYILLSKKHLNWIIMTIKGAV
How it was run: (§1)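 Recombinant human and rat granzyme A, incubated with inhibitor (1.0–450 μM) at 25 °C in 0.1 M Hepes, 0.01 M CaCl2, pH 7.5 (7.6% DMSO). Timed aliquots were read for residual activity on Cbz-Arg-SBzl with DTNB at 405 nm. k_obs came from ln vt/vo vs time over 5–10 points and 2–3 half-lives, two k_obs per inhibitor. DMSO controls were run.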

[2] = molecular target: T2, Granzyme K (Rattus norvegicus) (UniProt P49864); test: Compound was evaluated to inhibit rat granzyme K; No inhibition
T2 sequence (whole entry): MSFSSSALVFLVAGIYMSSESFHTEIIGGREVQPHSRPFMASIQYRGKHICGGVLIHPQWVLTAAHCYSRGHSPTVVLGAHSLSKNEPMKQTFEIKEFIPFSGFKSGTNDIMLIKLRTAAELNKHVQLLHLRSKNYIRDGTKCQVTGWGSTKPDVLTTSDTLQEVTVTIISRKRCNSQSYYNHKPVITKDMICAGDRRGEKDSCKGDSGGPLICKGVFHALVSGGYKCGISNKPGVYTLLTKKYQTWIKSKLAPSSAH
How it was run: (§2)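 Native rat granzyme K, purified by size-exclusion in 1 M NaCl then MonoS cation exchange. Incubated with inhibitor (1.0–450 μM) at 25 °C in 0.1 M Hepes, 0.01 M CaCl2, pH 7.5 (7.1% DMSO). Timed aliquots were read for residual activity on Cbz-Arg-SBzl with DTNB at 405 nm. k_obs came from ln vt/vo vs time, one or two per inhibitor. For no-inhibition lines, none was seen after 25 min.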

[3] = molecular target: T3, Serine protease 1 (Bos taurus) (UniProt P00760); test: Compound was evaluated to inhibit bovine trypsin; No inhibition
T3 sequence (whole entry): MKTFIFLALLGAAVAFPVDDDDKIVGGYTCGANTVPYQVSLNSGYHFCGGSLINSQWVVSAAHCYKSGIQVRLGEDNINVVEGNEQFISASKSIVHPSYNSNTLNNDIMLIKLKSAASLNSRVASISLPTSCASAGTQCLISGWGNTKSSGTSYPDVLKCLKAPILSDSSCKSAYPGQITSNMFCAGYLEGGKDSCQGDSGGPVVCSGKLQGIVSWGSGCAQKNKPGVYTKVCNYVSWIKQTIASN
How it was run: (§3)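 Irreversible inhibition assayed by incubation at 25 °C in 0.1 M Hepes, 0.01 M CaCl2, pH 7.5 (2% DMSO), inhibitor 1.0–450 μM. Timed aliquots were read for residual activity on Cbz-Arg-SBzl with DTNB at 410 nm. Pseudo-first-order k_obs came from ln vt/vo vs time, using 5–10 points over 2–3 half-lives, three k_obs per inhibitor. DMSO-only controls were run. For no-inhibition lines, none was seen after 25 min.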

Tryptase (Homo sapiens) [4] = molecular target: T4, Tryptase (Homo sapiens) (UniProt Q9BZJ3+Q15661+Q9NRR2); test: Compound was evaluated to inhibit mast cell tryptase; No inhibition; format: protein assay
How it was run: (§4)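 Human lung mast cell tryptase, high-molecular-weight form, heparin-free, active sites titrated with MUGB. Incubated with inhibitor at 25 °C in 0.1 M Hepes, 10% glycerol, 10 mM heparin, pH 7.5 (7.1% DMSO). […] DMSO controls were run.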

[5] = molecular target: T3, Serine protease 1 (Bos taurus); test: Inhibition of bovine trypsin; how it was run: as §3
Tryptase (Homo sapiens) [6] = molecular target: T4, Tryptase (Homo sapiens); test: Inhibition of mast cell tryptase; format: protein assay; how it was run: as §4
[7] = molecular target: T5, Granzyme A (Rattus norvegicus) (UniProt Q8CJF4); test: Inhibition of rat granzyme A.; how it was run: as §1
T5 sequence (whole entry): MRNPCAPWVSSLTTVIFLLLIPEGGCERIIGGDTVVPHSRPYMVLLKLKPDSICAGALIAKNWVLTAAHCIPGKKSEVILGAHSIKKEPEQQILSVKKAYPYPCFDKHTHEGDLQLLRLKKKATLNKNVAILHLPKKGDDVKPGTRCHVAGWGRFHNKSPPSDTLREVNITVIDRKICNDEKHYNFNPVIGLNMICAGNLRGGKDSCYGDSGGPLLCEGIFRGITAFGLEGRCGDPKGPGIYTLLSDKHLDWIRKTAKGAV

[8] = molecular target: T2, Granzyme K (Rattus norvegicus); test: Inhibition of rat granzyme K; how it was run: as §2
Tryptase (Homo sapiens) [9] = molecular target: T4, Tryptase (Homo sapiens); test: Compound was evaluated to inhibit mast cell tryptase.; format: protein assay; settings: concentration not given here; how it was run: as §4
[10] = molecular target: T2, Granzyme K (Rattus norvegicus); test: Compound was evaluated to inhibit rat granzyme K;No inhibition; how it was run: as §2

Row | Structure (SMILES) | kobs/[I] (second-order inactivation rate constant) [1] | K obs / 1 [2] | K obs / 1 [3] | K obs / 1 (Tryptase (Homo sapiens) [4]) | K obs / 1 [5] | kobs/[I] (second-order inhibition rate constant) (Tryptase (Homo sapiens) [6]) | K obs / 1 [7] | kobs/[I] (second-order inactivation rate constant) [8] | inhibition (Tryptase (Homo sapiens) [9]) | K obs / 1 [10]
1 | NCCCC(NC(=O)OCc1ccccc1)P(=O)(Oc1ccccc1)Oc1ccccc1 (stereo not given) | 0.6 M⁻¹ s⁻¹ | inactive | inactive | inactive | – | – | – | – | – | –
2 | NC(N)c1ccc(C(NS(=O)(=O)c2cccc3ccccc23)P(=O)(Oc2ccccc2)Oc2ccccc2)cc1 (stereo not given) | 330 M⁻¹ s⁻¹ | inactive | – | – | 170 M⁻¹ s⁻¹ | 10 M⁻¹ s⁻¹ | 30 M⁻¹ s⁻¹ | – | – | –
3 | C[C@H](NC(=O)OCc1ccccc1)C(=O)NC(c1ccc(C(N)N)cc1)P(=O)(Oc1ccccc1)Oc1ccccc1 (stereo not given in full) | 1670 M⁻¹ s⁻¹ | inactive | – | – | 1850 M⁻¹ s⁻¹ | 0.8 M⁻¹ s⁻¹ | 1270 M⁻¹ s⁻¹ | – | – | –
4 | N=C(N)c1ccc(C(NC(=O)/C=C/c2cccnc2)P(=O)(Oc2ccccc2)Oc2ccccc2)cc1 (stereo not given) | 5 M⁻¹ s⁻¹ | – | inactive | inactive | – | – | 1 M⁻¹ s⁻¹ | 3 M⁻¹ s⁻¹ | – | –
5 | N=C(N)c1ccc(C(NC(=O)[C@H](Cc2ccccc2)NC(=O)OCc2ccccc2)P(=O)(Oc2ccccc2)Oc2ccccc2)cc1 (stereo not given in full) | 14 M⁻¹ s⁻¹ | – | – | – | 17 M⁻¹ s⁻¹ | – | 8 M⁻¹ s⁻¹ | 13 M⁻¹ s⁻¹ | 5% | –
6 | C[C@H](NC(=O)[C@@H](CCCCNC(=O)OC(C)(C)C)NC(=O)OCc1ccccc1)C(=O)NC(c1ccc(C(N)N)cc1)P(=O)(Oc1ccccc1)Oc1ccccc1 (stereo not given in full) | 110 M⁻¹ s⁻¹ | inactive | – | – | 3100 M⁻¹ s⁻¹ | 8.5 M⁻¹ s⁻¹ | – | – | – | –
7 | N=C(N)c1ccc(C(NC(=O)[C@@H]2CCCN2C(=O)c2cccc(Oc3ccccc3)c2)P(=O)(Oc2ccccc2)Oc2ccccc2)cc1 (stereo not given in full) | 330 M⁻¹ s⁻¹ | inactive | – | – | 4080 M⁻¹ s⁻¹ | – | – | – | 7% | –
8 | C[C@H](NC(=O)[C@@H](CCCCN)NC(=O)OCc1ccccc1)C(=O)NC(c1ccc(C(N)N)cc1)P(=O)(Oc1ccccc1)Oc1ccccc1 (stereo not given in full) | 90 M⁻¹ s⁻¹ | inactive | – | – | 3140 M⁻¹ s⁻¹ | 2 M⁻¹ s⁻¹ | – | – | – | –
9 | CC(C)C[C@H](NC(=O)OCc1ccccc1)C(=O)NC(c1ccc(C(=N)N)cc1)P(=O)(Oc1ccccc1)Oc1ccccc1 (stereo not given in full) | 6.3 M⁻¹ s⁻¹ | – | – | – | 50 M⁻¹ s⁻¹ | 0.3 M⁻¹ s⁻¹ | – | – | – | inactive
